As a reminder, the IC50 is the concentration needed to halve the response being measured. A word on the Ki: it is the equilibrium dissociation constant of an inhibitor or competing ligand from its target. Lower therefore signals tighter binding.

One test deals with L02. The test is described as follows: Antiproliferative activity against human HL7702 cells assessed as reduction in cell viability after 48 hrs by MTT assay. The following applies: L02, 48 h. The test is classed as functional, cell-based. An outline of the steps: (§1)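 Cells grown at 37 °C, 5% CO2; HeLa, HepG2, H8, HL7702 in RPMI 1640 + 10% fetal calf serum, others in high-glucose DMEM + 10% fetal calf serum. Log-phase cells seeded at 4000-12000/well by doubling time. Attached cells were given 10-fold dilutions, 100 µM to 10 nM (DMSO 0.1% v/v), for 48 h. MTT (2 mg/mL) 4 h, formazan in DMSO, A492. IC50 from triplicate means.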
Background: Tetrazolium assays rely on reduction of a dye to a coloured formazan, in cell work by metabolically active cells.

The next test relates to HepG2. The test is described as follows: Antiproliferative activity against human HepG2 cells assessed as reduction in cell viability after 48 hrs by MTT assay. The test is classed as functional, cell-based. Conditions: HepG2, 48 h. An outline of the steps:
as §1

In the next test the test system is HeLa. Description: Antiproliferative activity against human HeLa cells assessed as reduction in cell viability after 48 hrs by MTT assay. In kind it is functional, cell-based. An outline of the steps: as §1
The nature of test [1]: Antiproliferative activity against human H8 cells assessed as reduction in cell viability after 48 hrs by MTT assay. The test is classed as functional, cell-based. An outline of the steps: as §1
The subject of a further test is A549. The test is described as follows: Antiproliferative activity against human A549 cells assessed as reduction in cell viability after 48 hrs by MTT assay. Conditions: A549, 48 h. The test is classed as functional, cell-based. An outline of the steps:
as §1

The test system of a further test is MRC5. Description: Antiproliferative activity against human MRC5 cells assessed as reduction in cell viability after 48 hrs by MTT assay. The test is classed as functional, cell-based. Conditions: MRC5, 48 h. An outline of the steps:
as §1

In another test the test system is MCF7. The test is described as follows: Antiproliferative activity against human MCF7 cells assessed as reduction in cell viability after 48 hrs by MTT assay. The test is classed as functional, cell-based. The following applies: MCF7, 48 h. An outline of the steps: as §1
The subject of the next test is HMEC. The test is described as follows: Antiproliferative activity against human HMEC cells assessed as reduction in cell viability after 48 hrs by MTT assay. In kind it is functional, cell-based. An outline of the steps: as §1
A short description of test [2]: Binding affinity to alpha/beta tubulin complex (unknown origin). Also on record: species or system Homo sapiens. An outline of the steps:
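SPR assay: tubulin immobilized up to 800 mDeg (response units). Ligands were diluted two-fold from 80 µM to 2.5 µM in PBS with 0.5% (v/v) DMSO and injected at 60 µL/min for 300 s. Running buffer was PBS with 0.5% DMSO, at 25°C.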

The next test deals with Tubulin (Homo sapiens) (UniProt P68371+Q9H4B7+P0DPH7+P68366+Q13509+Q71U36+P04350+Q3ZCM7+P07437+P68363+Q9BQE3+Q6PEY2+Q13885+Q9BVA1+Q9BUF5). The test is described as follows: Inhibition of tubulin polymerization in human HeLa cells assessed as contracted and rounded cells with disordered abnormal spindles and chromosomal misalignment at 500 nM after 24 hrs by immunofluorescence based confocal microscopy. In kind it is cell-based. An outline of the steps: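 HeLa cells on glass coverslips were treated for 24 h at 25, 250 or 500 nM. They were fixed in 4% paraformaldehyde for 1 h and permeabilised with 0.2% Triton X-100 for 20 min. Cells were imaged by fluorescence and confocal microscopy.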

The structures appear in SMILES notation. Calls of active or inactive are those of the source. The calls are words filed in the database; no cut-off is given here. Some results are limits rather than exact numbers.

Consider `COc1cc([C@@H]2c3cc4c(cc3[C@@H](Nc3cccc5[nH]ccc35)[C@H]3COC(=O)[C@H]23)OCO4)cc(OC)c1OC`, for which the IC50 turned out to be 33.6 µM in the test on L02; 1800 nM with HepG2; 2100 nM with HeLa; 29.2 µM in test [1]; 2400 nM with A549; 32.4 µM in the test with MRC5. The IC50 is 1300 nM in the test on MCF7 and 64.2 µM in the test on HMEC. In [2], this compound yielded a Ki of 100 nM.
As to `COc1cc2c(c(OC)c1OC)-c1ccc(OC)c(=O)cc1[C@@H](NC(C)=O)CC2` [COLCHICINE], the IC50 in the test with L02 came out at 9.2 µM; with HepG2 it was 5800 nM; with HeLa, 10200 nM; in test [1] it was 6.1 µM; in the test on A549, 9700 nM; with MRC5, 6.2 µM. In addition, the figures for the IC50 in the test on MCF7 and in the test on HMEC were 14300 nM and 8.1 µM, respectively. The compound further returned an inhibitory constant (Ki) in [2] of 110 nM.
Take `COc1cc([C@@H]2c3cc4c(cc3[C@H](O)[C@H]3COC(=O)[C@H]23)OCO4)cc(OC)c1OC` [PODOFILOX]: the IC50 with L02 stood at 5 µM; in the test with HepG2, 2400 nM; with HeLa it was 6900 nM; in [1] it was 8.4 µM; in the test on A549, 2600 nM; in the test with MRC5, 10.6 µM. Moreover, the IC50 in the test with MCF7 came to 2400 nM; in the test with HMEC, 5.6 µM. For the same compound, on Tubulin (Homo sapiens), the inhibition result is “Active”. The compound also showed a Ki in test [2] of 270 nM.
`COc1cc([C@@H]2c3cc4c(cc3[C@@H](Nc3ccc5[nH]ccc5c3)[C@H]3COC(=O)[C@H]23)OCO4)cc(OC)c1OC`: the IC50 was found to be 43.3 µM in the test with L02; 900 nM with HepG2; 900 nM in the test with HeLa; 29.2 µM in [1]; 500 nM with A549; 51.3 µM in the test on MRC5. Also, the IC50 with MCF7 is 400 nM; with HMEC, 55.2 µM. In test [2], this compound had a Ki of 100 nM.
As for `COc1cc([C@@H]2c3cc4c(cc3[C@@H](Nc3cccc5[nH]ncc35)[C@H]3COC(=O)[C@H]23)OCO4)cc(OC)c1OC`, the IC50 came to 41.4 µM with L02; 1200 nM with HepG2; 1800 nM in the test on HeLa; 25.6 µM in test [1]; 2600 nM with A549; 45.6 µM in the test on MRC5. In addition, the IC50 in the test with MCF7 was determined as 3000 nM; in the test with HMEC, 60.5 µM. In [2], this compound yielded a Ki of 20 nM.
As for `COc1cc([C@@H]2c3cc4c(cc3[C@@H](Nc3cccc5cc[nH]c35)[C@H]3COC(=O)[C@H]23)OCO4)cc(OC)c1OC`, the IC50 in the test on L02 came out at 30.5 µM; in the test with HepG2, 2500 nM; in the test with HeLa it was 3800 nM; in [1] it was 19.4 µM; in the test with A549, 2200 nM; in the test with MRC5, 38.5 µM. Moreover, the IC50 with MCF7 was found to be 4800 nM; in the test with HMEC, 45.5 µM. The same compound registered a Ki in test [2] of 50 nM.
In the case of `COc1cc([C@@H]2c3cc4c(cc3[C@@H](Nc3cccc5cn[nH]c35)[C@H]3COC(=O)[C@H]23)OCO4)cc(OC)c1OC`, the IC50 in the test on L02 was 29.4 µM; in the test on HepG2, 6300 nM; with HeLa it was 2500 nM; in test [1], 19.5 µM; with A549, 5400 nM; in the test with MRC5 it was 35.5 µM. Moreover, the IC50 stood at 2700 nM in the test with MCF7 and 43.3 µM in the test with HMEC. For the same compound, in test [2], the Ki turned out to be 120 nM.
In the case of `COc1cc([C@@H]2c3cc4c(cc3[C@@H](Nc3cccc5cccnc35)[C@H]3COC(=O)[C@H]23)OCO4)cc(OC)c1OC`, the IC50 in the test with L02 was determined as 37 µM; in the test with HepG2, 4600 nM; with HeLa, 2700 nM; in test [1] it was 89.6 µM; in the test with A549, 1200 nM; with MRC5, 49.1 µM. The figures for the concentration for half-maximal inhibition (IC50) in the test on MCF7 and in the test on HMEC were 1000 nM and 39.2 µM, respectively. The affinity in test [2], expressed as Ki, was 190 nM.
Turning to `COc1cc([C@@H]2c3cc4c(cc3[C@@H](Nc3ccc5cn[nH]c5c3)[C@H]3COC(=O)[C@H]23)OCO4)cc(OC)c1OC`, the IC50 worked out at 38.4 µM in the test on L02; 1900 nM in the test with HepG2; 800 nM in the test on HeLa; 65.5 µM in test [1]; 1000 nM with A549; 53.6 µM in the test with MRC5. The IC50 was 800 nM in the test on MCF7 and 52.5 µM with HMEC. For the same compound, the Ki in test [2] was determined as 30 nM.
Consider `COC(=O)Nc1nc2cc(C(=O)c3cccs3)ccc2[nH]1` [NOCODAZOLE], for which the IC50 amounted to 13.5 µM in the test on L02; 400 nM in the test on HepG2; 300 nM in the test with HeLa; 18 µM in test [1]; 200 nM in the test on A549; 15.3 µM in the test with MRC5. Further, the half-maximal inhibitory concentration (IC50) came out at 200 nM with MCF7 and 11.5 µM in the test on HMEC. Also, at Tubulin (Homo sapiens), the inhibition entry is “Active”.
For the compound `COc1cc([C@@H]2c3cc4c(cc3[C@@H](Nc3cccc5ncccc35)[C@H]3COC(=O)[C@H]23)OCO4)cc(OC)c1OC`, the IC50 is 89.8 µM with L02; above 100000 nM in the test with HepG2; above 100000 nM with HeLa; 94.2 µM in [1]; above 100000 nM with A549; 70.8 µM in the test on MRC5. Further, the figures for the IC50 with MCF7 and in the test on HMEC were above 100000 nM and 79.8 µM, respectively. This compound also registered a Ki in test [2] of 60 nM.
Take `COc1cc([C@@H]2c3cc4c(cc3[C@@H](Nc3ccc5cccnc5c3)[C@H]3COC(=O)[C@H]23)OCO4)cc(OC)c1OC`: the IC50 was found to be 16.3 µM in the test with L02; 4100 nM in the test on HepG2; 3100 nM in the test on HeLa; 9.4 µM in test [1]; 2300 nM in the test with A549; 25.6 µM in the test on MRC5. Moreover, the figures for the IC50 in the test on MCF7 and with HMEC were 1400 nM and 73.5 µM, respectively. In addition, the Ki in test [2] is 120 nM.
In the case of `COc1cc([C@@H]2c3cc4c(cc3[C@@H](Nc3ccc5ncccc5c3)[C@H]3COC(=O)[C@H]23)OCO4)cc(OC)c1OC`, the IC50 was found to be 64.3 µM with L02; 800 nM with HepG2; 700 nM in the test with HeLa; 80.2 µM in [1]; 300 nM with A549; 22.5 µM with MRC5. Further, the values for the IC50 with MCF7 and with HMEC were 600 nM and 89.2 µM, respectively. For the same compound, the Ki in test [2] is 110 nM.

For the origin of these results see ChEMBL document CHEMBL4346667 (Eur J Med Chem, 2019).
